# According to ChEMBL document CHEMBL4354843, “Structure-Based Design of a Potent and Selective Covalent Inhibitor for SRC Kinase That Targets a P-Loop Cysteine” (J Med Chem, 2020):
# Key:
# [1] = target: Serine/threonine-protein kinase DCLK1 (Homo sapiens) (UniProt O15075); test: Binding affinity to wild-type human partial length DCAMKL1 (L270 to A662 residues) expressed in mammalian expression system assessed as residual binding level at 1 uM by Kinomescan method relative to control
# [2] = target: Serine/threonine-protein kinase NIM1 (Homo sapiens) (UniProt Q8IY84); test: Binding affinity to wild-type human partial length NIM1 (Q44 to N355 residues) expressed in mammalian expression system assessed as residual binding level at 1 uM by Kinomescan method relative to control
# [3] = target: Serine/threonine-protein kinase WNK2 (Homo sapiens) (UniProt Q9Y3S1); test: Binding affinity to wild-type human partial length WNK2 (V47 to D482 residues) expressed in mammalian expression system assessed as residual binding level at 1 uM by Kinomescan method relative to control
# How it was run: (§1)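 Active site-directed competition binding panel (KinomeScan, 468 kinases). Test compound at 1 μM. Read-out is kinase binding remaining versus DMSO control, expressed as percent of control. Scores above 35% are treated as weak binding.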
# [4] = target: Cyclin-dependent kinase 11B (Homo sapiens) (UniProt P21127); test: Binding affinity to wild-type human partial length CDC2L1 (P353 to G692 residues) expressed in bacterial expression system assessed as residual binding level at 1 uM by Kinomescan method relative to control
# Chain of Cyclin-dependent kinase 11B (Homo sapiens) (P21127 whole entry, the tested form may be a part): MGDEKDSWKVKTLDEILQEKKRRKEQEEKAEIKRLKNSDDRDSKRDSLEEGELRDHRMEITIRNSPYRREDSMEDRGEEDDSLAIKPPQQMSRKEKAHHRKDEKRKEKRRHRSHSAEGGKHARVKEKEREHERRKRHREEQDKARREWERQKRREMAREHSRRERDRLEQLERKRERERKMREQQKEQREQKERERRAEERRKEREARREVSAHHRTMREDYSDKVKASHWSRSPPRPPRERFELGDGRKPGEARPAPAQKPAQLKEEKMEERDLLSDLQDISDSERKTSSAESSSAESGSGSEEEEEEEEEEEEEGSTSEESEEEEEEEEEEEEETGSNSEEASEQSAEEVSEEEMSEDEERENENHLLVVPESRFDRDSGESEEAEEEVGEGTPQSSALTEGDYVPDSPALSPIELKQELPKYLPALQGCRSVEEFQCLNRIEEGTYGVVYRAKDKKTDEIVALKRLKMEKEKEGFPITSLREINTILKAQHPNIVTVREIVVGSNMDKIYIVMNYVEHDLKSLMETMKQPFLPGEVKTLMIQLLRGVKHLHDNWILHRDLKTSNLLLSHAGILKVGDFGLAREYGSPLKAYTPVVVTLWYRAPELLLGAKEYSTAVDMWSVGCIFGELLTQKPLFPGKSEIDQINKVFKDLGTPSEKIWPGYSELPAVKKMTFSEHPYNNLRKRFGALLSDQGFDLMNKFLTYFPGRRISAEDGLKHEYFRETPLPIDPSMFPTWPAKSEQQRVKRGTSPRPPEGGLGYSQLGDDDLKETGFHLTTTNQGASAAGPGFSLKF
# [5] = test system: Epidermal growth factor receptor (Homo sapiens), P00533 [L858R,T790M]; test: Binding affinity to human partial length EGFR L858R/T790M double mutant (R669 to V1011 residues) expressed in mammalian expression system assessed as residual binding level at 1 uM by Kinomescan method relative to control
# How it was run: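 KinomeScan active site-directed competition binding panel (468 kinases), compound tested at 1 μM. Result expressed as remaining kinase signal versus DMSO control (percent of control).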
# [6] = target: Activated CDC42 kinase 1 (Homo sapiens) (UniProt Q07912); test: Binding affinity to wild-type human partial length TNK2 (S159 to D474 residues) expressed in bacterial expression system assessed as residual binding level at 1 uM by Kinomescan method relative to control; how it was run: as §1
# [7] = target: Serine/threonine-protein kinase B-raf (Homo sapiens) (UniProt P15056); test: Binding affinity to wild-type human partial length BRAF (S429 to E741 residues) expressed in mammalian expression system assessed as residual binding level at 1 uM by Kinomescan method relative to control
# [8] = target: Fibroblast growth factor receptor 1 (Homo sapiens, UniProt P11362); test: Inhibition of recombinant human His-tagged FGFR1 (308 to 731 residues) expressed in baculovirus expression system using tyrosine-4 peptide as substrate incubated for 1 hr by Z'-LYTE assay
# Chain of Fibroblast growth factor receptor 1 (P11362 whole entry, the tested form may be a part): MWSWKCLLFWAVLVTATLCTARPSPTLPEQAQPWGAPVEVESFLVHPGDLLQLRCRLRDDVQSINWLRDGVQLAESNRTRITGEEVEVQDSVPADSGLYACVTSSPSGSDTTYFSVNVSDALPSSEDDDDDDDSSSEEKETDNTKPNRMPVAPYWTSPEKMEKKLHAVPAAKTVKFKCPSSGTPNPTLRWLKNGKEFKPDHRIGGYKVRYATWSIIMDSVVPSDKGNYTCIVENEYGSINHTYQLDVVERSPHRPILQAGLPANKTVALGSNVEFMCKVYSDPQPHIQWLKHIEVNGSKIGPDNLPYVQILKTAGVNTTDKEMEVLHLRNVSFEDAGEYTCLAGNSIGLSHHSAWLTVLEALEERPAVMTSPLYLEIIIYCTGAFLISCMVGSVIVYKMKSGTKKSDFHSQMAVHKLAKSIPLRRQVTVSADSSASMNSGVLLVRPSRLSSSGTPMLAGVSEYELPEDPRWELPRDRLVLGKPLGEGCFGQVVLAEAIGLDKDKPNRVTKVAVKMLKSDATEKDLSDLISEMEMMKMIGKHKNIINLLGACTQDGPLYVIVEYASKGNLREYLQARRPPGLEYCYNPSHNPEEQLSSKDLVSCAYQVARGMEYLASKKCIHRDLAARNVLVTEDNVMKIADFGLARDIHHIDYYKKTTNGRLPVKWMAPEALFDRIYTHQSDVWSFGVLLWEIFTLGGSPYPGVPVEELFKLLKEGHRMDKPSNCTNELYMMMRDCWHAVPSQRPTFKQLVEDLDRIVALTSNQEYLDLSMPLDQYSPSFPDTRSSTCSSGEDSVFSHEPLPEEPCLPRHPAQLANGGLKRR
# [9] = target: Glycogen synthase kinase-3 alpha (Homo sapiens) (UniProt P49840); test: Binding affinity to wild-type human full length GSK3A (M1 to S483 residues) expressed in bacterial expression system assessed as residual binding level at 1 uM by Kinomescan method relative to control
# How it was run: (§2)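 Active-site-directed KinomeScan competition binding panel covering 468 kinases, compound tested at 1 μM. Each readout is the kinase signal remaining with compound, expressed as a percentage of the DMSO control. […]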
# [10] = target: Serine/threonine-protein kinase PRP4 homolog (Homo sapiens) (UniProt Q13523); test: Binding affinity to wild-type human partial length PRP4 (D657 to I1007 residues) expressed in bacterial expression system assessed as residual binding level at 1 uM by Kinomescan method relative to control
# How it was run: (§3)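 Active-site-directed competition binding panel of 468 kinases (KinomeScan), compound at 1 μM. The read-out is kinase remaining bound, given as a percentage of the DMSO control. […]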
# [11] = target: Uncharacterized serine/threonine-protein kinase SBK3 (Homo sapiens) (UniProt P0C264); test: Binding affinity to wild-type human partial length SgK110 (L22 to R329 residues) expressed in bacterial expression system assessed as residual binding level at 1 uM by Kinomescan method relative to control; how it was run: as §1
# Chain of Uncharacterized serine/threonine-protein kinase SBK3 (Homo sapiens) (P0C264 whole entry, the tested form may be a part): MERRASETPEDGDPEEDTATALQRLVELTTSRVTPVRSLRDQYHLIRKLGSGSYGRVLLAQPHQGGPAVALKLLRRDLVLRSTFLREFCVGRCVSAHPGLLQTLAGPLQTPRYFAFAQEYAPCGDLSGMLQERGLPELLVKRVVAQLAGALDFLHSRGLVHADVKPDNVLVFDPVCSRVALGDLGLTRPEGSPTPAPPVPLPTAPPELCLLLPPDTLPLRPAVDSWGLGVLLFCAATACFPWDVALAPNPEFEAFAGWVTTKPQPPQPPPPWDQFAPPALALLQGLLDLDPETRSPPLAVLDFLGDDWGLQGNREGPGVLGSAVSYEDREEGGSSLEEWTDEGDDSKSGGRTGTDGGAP
# [12] = target: Homeodomain-interacting protein kinase 1 (Homo sapiens) (UniProt Q86Z02); test: Binding affinity to wild-type human partial length HIPK1 (M146 to I555 residues) expressed in mammalian expression system assessed as residual binding level at 1 uM by Kinomescan method relative to control
# [13] = target: Serine/threonine-protein kinase Sgk1 (Homo sapiens) (UniProt O00141); test: Binding affinity to wild-type human partial length SGK (I60 to L431 residues) expressed in mammalian expression system assessed as residual binding level at 1 uM by Kinomescan method relative to control
# [14] = target: Dual specificity protein kinase CLK3 (Homo sapiens) (UniProt P49761); test: Binding affinity to wild-type human full length CLK3 (M1 to R490 residues) expressed in bacterial expression system assessed as residual binding level at 1 uM by Kinomescan method relative to control; how it was run: as §2
# [15] = target: Serine/threonine-protein kinase 38 (Homo sapiens) (UniProt Q15208); test: Binding affinity to wild-type human partial length NDR1 (N33 to E449 residues) expressed in mammalian expression system assessed as residual binding level at 1 uM by Kinomescan method relative to control; how it was run: as §3
# Chain of Serine/threonine-protein kinase 38 (Homo sapiens) (Q15208 2-465 limits assumed): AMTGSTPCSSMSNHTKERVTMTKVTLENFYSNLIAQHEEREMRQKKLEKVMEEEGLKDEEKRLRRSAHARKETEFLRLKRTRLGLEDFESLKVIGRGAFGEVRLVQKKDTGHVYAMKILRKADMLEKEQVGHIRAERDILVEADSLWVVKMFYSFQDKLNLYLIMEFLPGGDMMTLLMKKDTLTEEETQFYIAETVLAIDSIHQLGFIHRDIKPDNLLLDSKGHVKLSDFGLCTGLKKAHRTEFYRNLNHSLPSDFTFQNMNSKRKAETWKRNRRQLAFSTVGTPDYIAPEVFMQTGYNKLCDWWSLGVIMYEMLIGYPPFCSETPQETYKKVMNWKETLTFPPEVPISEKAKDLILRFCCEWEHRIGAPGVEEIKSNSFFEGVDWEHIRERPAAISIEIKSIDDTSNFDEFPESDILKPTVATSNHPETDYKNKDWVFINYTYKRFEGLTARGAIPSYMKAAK
# [16] = target: Serine/threonine-protein kinase RIO3 (Homo sapiens) (UniProt O14730); test: Binding affinity to wild-type human full length RIOK3 (M1 to E519 residues) expressed in bacterial expression system assessed as residual binding level at 1 uM by Kinomescan method relative to control
# How it was run: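 Active-site-directed competition binding screen across a 468-kinase panel, run with the test compound at 1 μM. The read-out is the kinase signal remaining relative to a DMSO control, reported as a percentage. […]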
# [17] = target: Ribosomal protein S6 kinase alpha-6 (Homo sapiens) (UniProt Q9UK32); test: Binding affinity to wild-type human partial length N- terminal RSK4 kinase domain 1 (M1 to E397 residues) expressed in mammalian expression system assessed as residual binding level at 1 uM by Kinomescan method relative to control; how it was run: as §3
# [18] = target: Myosin-IIIb (Homo sapiens) (UniProt Q8WXR4); test: Binding affinity to wild-type human partial length MYO3B (M1 to D357 residues) expressed in bacterial expression system assessed as residual binding level at 1 uM by Kinomescan method relative to control
# Chain of Myosin-IIIb (Homo sapiens) (Q8WXR4 whole entry, the tested form may be a part): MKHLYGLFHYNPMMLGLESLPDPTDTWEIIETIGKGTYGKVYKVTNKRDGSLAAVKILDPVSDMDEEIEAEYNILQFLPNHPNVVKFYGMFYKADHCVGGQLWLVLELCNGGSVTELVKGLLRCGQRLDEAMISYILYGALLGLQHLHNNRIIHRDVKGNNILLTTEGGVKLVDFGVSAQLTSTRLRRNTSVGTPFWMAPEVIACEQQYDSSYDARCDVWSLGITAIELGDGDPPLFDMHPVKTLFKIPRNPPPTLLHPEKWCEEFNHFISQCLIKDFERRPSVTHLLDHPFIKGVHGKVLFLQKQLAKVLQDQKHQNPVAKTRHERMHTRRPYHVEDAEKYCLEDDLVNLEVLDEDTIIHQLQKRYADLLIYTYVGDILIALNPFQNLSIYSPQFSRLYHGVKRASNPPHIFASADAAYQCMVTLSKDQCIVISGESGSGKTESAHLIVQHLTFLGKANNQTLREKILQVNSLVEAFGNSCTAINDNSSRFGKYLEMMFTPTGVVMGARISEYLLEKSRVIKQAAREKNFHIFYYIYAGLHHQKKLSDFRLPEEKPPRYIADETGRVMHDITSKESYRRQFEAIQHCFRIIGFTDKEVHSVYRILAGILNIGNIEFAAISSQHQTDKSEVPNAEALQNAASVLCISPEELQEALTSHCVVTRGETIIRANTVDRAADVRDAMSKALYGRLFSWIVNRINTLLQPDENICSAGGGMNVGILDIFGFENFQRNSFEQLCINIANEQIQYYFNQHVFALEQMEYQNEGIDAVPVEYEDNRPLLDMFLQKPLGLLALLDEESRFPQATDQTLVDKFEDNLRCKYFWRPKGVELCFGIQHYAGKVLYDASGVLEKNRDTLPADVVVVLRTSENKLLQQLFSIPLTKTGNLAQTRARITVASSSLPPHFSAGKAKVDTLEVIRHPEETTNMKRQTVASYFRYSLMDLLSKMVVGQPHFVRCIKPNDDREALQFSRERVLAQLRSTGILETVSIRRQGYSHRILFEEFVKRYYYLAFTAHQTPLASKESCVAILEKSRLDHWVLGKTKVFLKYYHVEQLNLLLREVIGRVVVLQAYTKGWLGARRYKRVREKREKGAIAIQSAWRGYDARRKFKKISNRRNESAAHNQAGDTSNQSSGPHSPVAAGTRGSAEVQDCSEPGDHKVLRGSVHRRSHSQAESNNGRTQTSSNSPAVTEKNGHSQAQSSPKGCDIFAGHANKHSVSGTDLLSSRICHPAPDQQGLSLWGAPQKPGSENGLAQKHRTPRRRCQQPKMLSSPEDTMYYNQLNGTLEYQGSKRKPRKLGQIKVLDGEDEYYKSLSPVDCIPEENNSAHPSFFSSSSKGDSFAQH
# [19] = target: Mitogen-activated protein kinase 7 (Homo sapiens) (UniProt Q13164); test: Binding affinity to wild-type human partial length ERK5 (M1 to A409 residues) expressed in bacterial expression system assessed as residual binding level at 1 uM by Kinomescan method relative to control
# Chain of Mitogen-activated protein kinase 7 (Homo sapiens) (Q13164 2-816 limits assumed): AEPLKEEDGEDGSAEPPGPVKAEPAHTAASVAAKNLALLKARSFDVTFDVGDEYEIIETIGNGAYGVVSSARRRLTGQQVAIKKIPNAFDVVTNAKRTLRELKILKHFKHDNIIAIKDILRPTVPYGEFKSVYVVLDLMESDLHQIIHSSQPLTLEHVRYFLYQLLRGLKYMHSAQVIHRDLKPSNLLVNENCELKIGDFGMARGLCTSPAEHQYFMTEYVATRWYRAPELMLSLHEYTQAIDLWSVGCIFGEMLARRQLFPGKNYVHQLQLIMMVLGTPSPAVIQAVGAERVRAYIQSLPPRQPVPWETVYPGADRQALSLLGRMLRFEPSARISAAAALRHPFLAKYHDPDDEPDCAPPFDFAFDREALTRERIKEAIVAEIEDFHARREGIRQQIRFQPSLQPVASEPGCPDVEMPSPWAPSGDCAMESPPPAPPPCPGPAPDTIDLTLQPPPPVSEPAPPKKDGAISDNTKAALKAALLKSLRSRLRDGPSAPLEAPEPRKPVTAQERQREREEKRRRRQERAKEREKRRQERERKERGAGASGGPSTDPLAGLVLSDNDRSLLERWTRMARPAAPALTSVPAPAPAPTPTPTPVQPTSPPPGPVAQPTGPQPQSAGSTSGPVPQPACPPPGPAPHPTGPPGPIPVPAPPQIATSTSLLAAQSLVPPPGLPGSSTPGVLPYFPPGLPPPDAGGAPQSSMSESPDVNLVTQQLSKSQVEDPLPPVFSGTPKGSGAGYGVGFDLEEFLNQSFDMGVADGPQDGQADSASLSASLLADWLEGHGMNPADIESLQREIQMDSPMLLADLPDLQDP
# [20] = target: Aurora kinase B (Homo sapiens) (UniProt Q96GD4); test: Binding affinity to wild-type human partial length AURKB (D25 to A303 residues) expressed in mammalian expression system assessed as residual binding level at 1 uM by Kinomescan method relative to control
# Chain of Aurora kinase B (Homo sapiens) (Q96GD4 whole entry, the tested form may be a part): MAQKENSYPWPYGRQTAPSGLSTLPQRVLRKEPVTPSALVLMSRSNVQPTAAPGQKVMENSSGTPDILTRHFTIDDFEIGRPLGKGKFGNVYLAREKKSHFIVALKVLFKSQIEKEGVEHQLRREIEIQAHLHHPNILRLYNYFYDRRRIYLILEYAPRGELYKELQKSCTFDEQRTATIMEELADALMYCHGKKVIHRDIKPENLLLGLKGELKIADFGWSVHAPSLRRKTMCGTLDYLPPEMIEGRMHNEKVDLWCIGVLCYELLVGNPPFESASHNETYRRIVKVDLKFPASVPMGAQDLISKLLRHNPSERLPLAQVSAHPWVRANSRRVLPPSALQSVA
# How it was run: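 KinomeScan, an active site-directed competition binding panel of 468 kinases. The test compound was at 1 μM. The readout is remaining kinase binding as a percentage of the DMSO control. Scores above 35% were treated as weak binding and not listed.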
smiles,measurement,setting,value
C=CC(=O)Nc1ccccc1Nc1nc(Nc2ccc(N3CCN(C)CC3)cc2)ncc1C(=O)Nc1c(C)cccc1Cl,Activity,[1],100%
same,Activity,[2],100%
same,Activity,[3],64%
same,Activity,[4],100%
same,Activity,[5],100%
same,Activity,[6],81%
same,Activity,[7],100%
same,IC50,[8],8.34 µM
same,Activity,[9],100%
same,Activity,[10],81%
same,Activity,[11],60%
same,Activity,[12],100%
same,Activity,[13],95%
same,Activity,[14],100%
same,Activity,[15],90%
same,Activity,[16],92%
same,Activity,[17],77%
same,Activity,[18],91%
same,Activity,[19],92%
same,Activity,[20],79%
